Compounds with a hit are over-represented: about 3.7% of the library has one in this group of screens.
NPY Y1 blocker – NPY-Y1 (human) receptor antagonism. P25929. HEK293-CNG Y1 cells, membrane potential fluorescence; NPY at EC95, then isoproterenol. inhibition, % at 3.6 µM. actives 1% (n = 200,000);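 active = inhibition above the campaign mean inhibition of all tested compounds plus 3 SD, cut at about 20% in these data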;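 also: 0% = DMSO wells given NPY plus isoproterenol and 100% = isoproterenol alone without NPY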
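Material: HEK293 cells co-expressing NPY Y1 receptor and cyclic-nucleotide gated channel. Timing: compound incubation 1 h at room temperature, readout 45 min post-stimulation. Signal: fluorescence, membrane potential probe.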
Cl transport mod – modulators of human KCC2 chloride dependent transport | Q9H2X9 | KCC2 cells, thallium flux FluoZin-2 fluorescence | B-score of Tl+ flux slope (higher = more flux/activation; lower = inhibition) at 10 µM | actives 2.2% (n = 190,000);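 active = thallium flux slope and its plate-corrected score both differing from the plate sample mean at a set confidence after two filtering rounds, in either direction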;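 also: slope of fluorescence scaled to starting intensity during 10 to 20 s after thallium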
NPY1 pot ag – potentiators or agonists of human neuropeptide Y receptor Y1. P25929. NPY-Y1 expressing cells, potentiator/agonist activation. activation, % at 3.6 µM. actives 0.37% (n = 220,000). AID 1304; in the data active = activation above about 33%, passing the limit was not always enough;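 also: cells stimulated with NPY at EC10 then isoproterenol at EC100; 0% = low agonist plus stimulus and 100% = saturating agonist plus stimulus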
NPY-Y2 PAM-ag – potentiates or activates human NPY-Y2 receptor; P49146; cells expressing NPY-Y2, potentiator/agonist read-out; activation, % at 3.6 µM; actives 0.45% (n = 220,000); in the data active = activation above about 27%;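 also: cells stimulated with NPY near EC25 plus isoproterenol at EC100; 0% = vehicle plus submaximal agonist and 100% = vehicle plus saturating agonist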
Furin inh – human furin inhibition | P09958 | purified furin, fluorogenic substrate cleavage | inhibition, % at 20 µM or 30 µM | actives 0.061% (n = 220,000) | AID 463115; in the data active = inhibition above about 25%
Target sequence (P09958 108-714 limits assumed): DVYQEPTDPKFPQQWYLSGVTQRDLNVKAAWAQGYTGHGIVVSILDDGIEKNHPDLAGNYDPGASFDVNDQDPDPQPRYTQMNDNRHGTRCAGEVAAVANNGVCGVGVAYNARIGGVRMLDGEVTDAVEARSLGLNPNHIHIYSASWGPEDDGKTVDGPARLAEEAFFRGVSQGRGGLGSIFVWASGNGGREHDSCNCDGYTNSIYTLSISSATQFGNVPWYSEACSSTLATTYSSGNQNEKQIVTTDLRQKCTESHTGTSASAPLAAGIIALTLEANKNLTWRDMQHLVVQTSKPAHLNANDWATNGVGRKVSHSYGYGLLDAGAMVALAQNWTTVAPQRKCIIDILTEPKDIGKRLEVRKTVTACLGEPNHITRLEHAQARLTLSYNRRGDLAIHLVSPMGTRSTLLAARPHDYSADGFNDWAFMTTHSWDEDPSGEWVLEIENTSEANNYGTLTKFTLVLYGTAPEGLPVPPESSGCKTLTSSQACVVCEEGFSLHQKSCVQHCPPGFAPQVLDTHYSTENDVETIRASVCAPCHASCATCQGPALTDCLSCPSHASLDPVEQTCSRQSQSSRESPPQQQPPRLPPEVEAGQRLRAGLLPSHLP
NPY Y2 blocker – blocks the human neuropeptide Y Y2 receptor. P49146. AID 793. actives 0.99% (n = 140,000). inhibition, % at 2.7 µM. NPY-Y2 expressing cells, antagonist mode; in the data active = inhibition above about 17%;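 also: 0% = vehicle with agonist challenge and 100% = reference antagonist with challenge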
Active calls of the source: *; . = no result shown.

SMILES	NPY Y1 blocker	Cl transport mod	NPY1 pot ag	NPY-Y2 PAM-ag	Furin inh	NPY Y2 blocker
N=c1c2c(-c3ccccc3)c(-c3ccccc3)n(Cc3ccco3)c2ncn1CCO	38*	-0.2	-79	-23	-28	63*
O=C(NC(=S)N1CCN(Cc2ccc3c(c2)OCO3)CC1)c1cccc(Br)c1	4	79*	-13	-10	-18	3
CCC(c1nnnn1Cc1ccco1)N1CCN(c2cc(Cl)ccc2C)CC1 (configuration not stated)	27*	-0.11	-28	-12	-6	28*
O=c1c2ccccc2nc(-c2cccc(Cl)c2)n1O	0	18*	-1	3	11	0
CCOC(=S)NC(=O)c1sc2ccccc2c1Cl	14	74*	-24	-1	-27	7
C=CCNC(=S)NNC(=O)c1ccccc1OCC	3	0.52	2	5	-20	.
Cc1ccc(N(Cc2ccccc2F)S(C)(=O)=O)cc1C	1	.	31	2	-18	5
Cc1cccc(C)c1NC(=O)C(c1ccc([N+](=O)[O-])cc1)N(C)C(=O)c1ccccn1 (configuration not stated)	2	0.86	3	10	-3	2
Oc1ccc(Oc2ccc3c(C(F)(F)F)cc(C(F)(F)F)nc3n2)cc1	-7	-2.2	40*	49*	-12	0
C/C(=N\NC(=O)c1[nH]c2c([N+](=O)[O-])cc(C)cc2c1-c1ccccc1)c1cccnc1	-2	0.089	15	10	-23	-1
O=C(c1ccc(F)cc1)N1CCCC(C(=O)N2CCc3ccccc3C2)C1 (configuration not stated)	.	-0.1	-13	-16	-17	.
COc1ccc(-n2nnnc2SCC(=O)c2cc3ccccc3o2)cc1	-4	-0.34	-30	5	-27	5
O=C(N1CCN(c2ccc(F)cc2)CC1)C12CC3CC(CC(C3)C1)C2	15	0.15	11	-17	-10	3
COc1cccc(-n2sc3c(c2=S)-c2cc(OC)ccc2NC3(C)C)c1	-5	1.4	49*	39*	3	-3
Cc1ccc(C)c(NC(=S)c2nc3ccccc3s2)c1	1	22*	-28	6	3	1
CCC/C(=N/NC(=O)c1cccc(Cl)c1)c1ccccc1	2	12*	5	1	-8	2
CCOC(=O)C1(CCc2ccccc2)CCN(Cc2ccc(OC)cc2)CC1	14	0.11	-18	-29	-25	.
NCCCC[C@H]1CNC(=S)N1CCc1cccc(F)c1	5	-0.36	-10	11	-34	.
CS(=O)(=O)c1ccc2nc(NC(=O)c3ccco3)sc2c1	-1	1.2	2	7	-23	1
CCC(CC)NC(=O)c1oc2ccccc2c1COc1ccccc1	32*	0.5	-7	1	-11	26*
COc1ccc(/C=C/C(=O)NC(=S)NNC(=O)c2ccco2)cc1	7	11*	-8	1	-12	-2
O=S(=O)(c1ccc(F)cc1)N1CC2CCCN2c2ccc(C(F)(F)F)cc21 (configuration not stated)	-7	.	64*	44*	-14	-2
O=C(NN1C(=O)C2C3c4ccccc4C(c4ccccc43)C2C1=O)C1CC1 (configuration not stated)	4	.	-11	-10	-23	.
O=C1C2C3c4ccccc4C(c4ccccc43)C2c2nc3ccccc3n21 (configuration not stated)	24*	-1.4	-18	-11	-13	11
COc1ccccc1C(CC(=O)c1ccccc1)CC(=O)c1ccccc1	21*	0.28	-18	-14	-12	.
Oc1c(CN2CCN(c3ccccn3)CC2)cc(Cl)c2cccnc12	0	7*	19	11	-20	3
O=C(N/N=C/c1ccc(-c2cccc(C(F)(F)F)c2)o1)c1ccccc1Br	3	.	-24	3	-7	7
CCC1(CC)Cc2ccccc2C(C2=C(O)CC(C)(C)CC2=O)=N1	8	-0.8	20	6	-11	3
CNC(=O)CN(c1ccc(F)cc1)S(=O)(=O)c1cc(C)ccc1OC	-4	.	-5	1	-22	-2
OCc1cc(C(O)CNCCCCCCOCCCCc2ccccc2)ccc1O (configuration not stated)	-11	-3*	78*	86*	.	.

Assay outcomes as filed in PubChem BioAssay.
